Source: ChEMBL document CHEMBL1240478, “Inhibitors of human neutrophil elastase based on a highly functionalized N-amino-4-imidazolidinone scaffold” (Eur J Med Chem, 2010)
Active and inactive are the calls of the source. The calls are words filed in the database; no cut-off is given here.

How the values were obtained:
[1] = molecular target: T1, Neutrophil elastase (Homo sapiens) (UniProt P08246); test: Inhibition of human neutrophil elastase at 3.5 mM after 30 mins assessed as p-nitroaniline release
T1 sequence (whole entry): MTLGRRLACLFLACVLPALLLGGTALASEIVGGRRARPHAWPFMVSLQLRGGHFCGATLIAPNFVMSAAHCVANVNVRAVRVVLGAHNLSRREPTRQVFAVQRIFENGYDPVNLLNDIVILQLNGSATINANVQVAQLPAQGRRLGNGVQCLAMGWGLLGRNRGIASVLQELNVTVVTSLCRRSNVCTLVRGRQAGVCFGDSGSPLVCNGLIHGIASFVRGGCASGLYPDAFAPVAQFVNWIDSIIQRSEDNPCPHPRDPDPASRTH
Procedure, shortened: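 HNE (7.0 μM stock) preincubated 30 min at 25 °C with inhibitor in DMSO at inhibitor/enzyme ratio 500, in 0.1 M HEPES/0.5 M NaCl pH 7.25. Methoxysuccinyl-Ala-Ala-Pro-Val p-nitroanilide then added, and p-nitroaniline release followed at 410 nm for 2 min. DMSO-only control. Remaining activity = (v/v0)×100, mean of duplicate or triplicate runs.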

[2] = molecular target: Myeloblastin (proteinase 3) (Homo sapiens) (UniProt P24158); test: Inhibition of human neutrophil proteinase 3 at 1.73 mM
Chain of Myeloblastin (proteinase 3) (Homo sapiens) (P24158 whole entry, looked up): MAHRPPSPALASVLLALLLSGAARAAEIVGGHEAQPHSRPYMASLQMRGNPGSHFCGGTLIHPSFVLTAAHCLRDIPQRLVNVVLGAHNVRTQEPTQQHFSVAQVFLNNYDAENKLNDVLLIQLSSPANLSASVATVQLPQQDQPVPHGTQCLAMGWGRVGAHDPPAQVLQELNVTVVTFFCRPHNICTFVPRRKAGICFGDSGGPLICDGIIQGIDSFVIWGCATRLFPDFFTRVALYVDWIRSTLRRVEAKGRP

[3] = molecular target: T2, Neutrophil elastase (Homo sapiens, UniProt P08246); test: Reversible competitive inhibition of human neutrophil elastase by Dixon plot analysis
T2 sequence (P08246 whole entry): T1 sequence (whole entry)

| inhibition [1] [%] | inhibition [2] | Ki [3] [µM] | SMILES |
| --- | --- | --- | --- |
| 0 | 0% | – | CC(C)CC1C(=O)N(NC(=O)c2ccccc2C(=O)O)CN1Cc1ccccc1 (racemic) |
| 0 | 0% | – | O=C(O)CCC(=O)NN1CN(Cc2ccccc2)C(Cc2ccccc2)C1=O (racemic) |
| 0 | 0% | – | O=C(O)c1ccccc1C(=O)NN1CN(Cc2ccccc2)C(Cc2ccccc2)C1=O (racemic) |
| 0 | 0% | – | O=C(NN1CN(Cc2ccccc2)C(Cc2ccccc2)C1=O)C1CC(=O)N(Cc2ccco2)C1 (racemic) |
| 0 | 0% | – | CC(C)CC1C(=O)N(NC(=O)CCc2ccccc2)CN1Cc1ccccc1 (racemic) |
| 0 | 0% | – | Cc1ccc(S(=O)(=O)N(N2CN(Cc3ccccc3)C(CC(C)C)C2=O)S(=O)(=O)c2ccc(C)cc2)cc1 (racemic) |
| 0 | 0% | – | O=C(O)c1ccccc1C(=O)NN1CNC(Cc2ccccc2)C1=O (racemic) |
| – | inactive | 7.34 | CC(C)C[C@@H]1C(=O)N(NC(=O)[C@@H](Cc2ccccc2)NC(=O)OCc2ccccc2)CN1Cc1ccccc1 (racemic) |
| 0 | 0% | – | CCOC(=O)CNC(=O)NN1CN(Cc2ccccc2)C(CC(C)C)C1=O (racemic) |
| 0 | 0% | – | O=C(O)CCC(=O)NN1CNC(Cc2ccccc2)C1=O (stereo not given) |
| 0 | 0% | – | CCOC(=O)CNC(=O)NN1CN(Cc2ccccc2)C(Cc2ccccc2)C1=O (racemic) |
| 0 | 0% | – | O=C(NN1CNC(Cc2ccccc2)C1=O)C1CC(=O)N(Cc2ccc(F)cc2)C1 (racemic) |
| 0 | 0% | – | CC(C)CC1C(=O)N(NC(=O)NCCc2ccccc2)CN1Cc1ccccc1 (racemic) |
| 0 | 0% | – | CC(C)CC1C(=O)N(N(S(C)(=O)=O)S(C)(=O)=O)CN1Cc1ccccc1 (racemic) |
| 0 | 0% | – | CC(C)CC1C(=O)N(NC(=O)CCC(=O)O)CN1Cc1ccccc1 (racemic) |
| 0 | 0% | – | O=C(NCCc1ccccc1)NN1CN(Cc2ccccc2)C(Cc2ccccc2)C1=O (racemic) |
| 0 | 0% | – | O=C(NN1CN(Cc2ccccc2)C(Cc2ccccc2)C1=O)C1CC(=O)N(Cc2ccccc2)C1 (racemic) |
| 0 | 0% | – | O=C(NCCc1ccccc1)NN1CNC(Cc2ccccc2)C1=O (racemic) |
| 0 | 0% | – | O=C(NN1CN(Cc2ccccc2)C(Cc2ccccc2)C1=O)C1CC(=O)N(Cc2ccc(F)cc2)C1 (racemic) |
| 0 | 0% | – | O=C(NN1CNC(Cc2ccccc2)C1=O)C1CC(=O)N(Cc2ccccc2)C1 (racemic) |
